# core dimer inh – blocks dimerization of HCV core protein; inhibition, % at 5 µM; 300,000 compounds, 0.33% hits; AID 1899; TR-FRET GST/Flag-core106 dimerization, 1536-well;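 active means inhibition above the mean of all tested compounds plus 3 SD, set per screening campaign, cut at about 45% in these data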
#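 System – GST-tagged and Flag-tagged HCV core protein residues 1-106 · Repeats – one well for each compound · Technique – TR-FRET 671 and 617 nm emission · Doses – one concentration, 5 µM, in 0.5% DMSO · Times – 4 h, 22.5 °C incubation · Also added – Eu donor and XL665 acceptor anti-tag antibodies · Measure – percent inhibition of core106 dimerization signal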
# FID counter – fluorescent intercalator displacement, NS3 helicase counter-screen. DNA fluorescent intercalator displacement, fluorescence. inhibition, % at 7.9 µM. 290,000 compounds, 0.17% hits; in the data active means inhibition above about 37%;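 further: 0% = vehicle and 100% = reference compound; higher means more ethidium bromide displaced from hairpin DNA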
# IMP-1 inhibitor – inhibitors of Pseudomonas aeruginosa IMP-1 metallo-beta-lactamase. purified IMP-1, nitrocefin hydrolysis, epi-absorbance fluorescence. inhibition, % at 5.6 µM. 290,000 compounds, 0.45% hits;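 active means inhibition above the mean plus 3 SD of all compounds in the same screening run, cut at about 4.5% in these data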;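 further: 0% = IMP-1 with DMSO and 100% = DMSO wells lacking enzyme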
#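 Assay system: purified IMP-1; Quantity: IMP-1 0.2 nM before substrate addition; Medium: HEPES buffer pH 7.1 with ZnSO4 and Brij 35; Incubation: 15 min enzyme–compound preincubation, then 25 min nitrocefin reaction, 25 °C; Signal: fluorescence quenching readout, ex 480/em 530 nm; Controls: DMSO with and without IMP-1; Repeats: singlicate testing.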
# VIM-2 inh – blocks Pseudomonas aeruginosa VIM-2 metallo-beta-lactamase; purified VIM-2, nitrocefin hydrolysis, epi-absorbance fluorescence; inhibition, % at 5.6 µM; 290,000 compounds, 0.89% hits;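 active means inhibition above the mean of all tested compounds plus 3 SD, cutoff set per screening run, cut at about 7.5% in these data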;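 further: red hydrolysis product quenches plate fluorescence so inhibitors raise well fluorescence; 0% = enzyme with DMSO and 100% = DMSO without enzyme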
# Starred values were filed as active, the others as inactive; . = no result given. Only some compounds are listed: those with a hit (about 1.6% of all), similar ones and a draw of the others.
SMILES,core dimer inh,FID counter,IMP-1 inhibitor,VIM-2 inh
CS(=O)(=O)c1sc2nc(-c3cccs3)cc(-c3ccccc3)c2c1N,51.3*,-9.5,2.4,-0.7
Cc1cc(N2CCN(c3ccc([N+](=O)[O-])c4cccnc34)CC2)c2ccccc2n1,0.7,6.4,-1.0,-2.8
CCOC(=O)N=Nc1c(O)n(C)c2ccccc12,-1.2,-1.4,-0.8,-0.1
CC(C)C(NC(=O)OCc1ccccc1)C(=O)OCC(=O)NC1CC1 (configuration not stated),-3.6,-8.9,-3.0,-2.7
Cc1ccc(-n2cccc2/C=C2/C(=N)N3C(=NC2=O)SN=C3S(C)(=O)=O)cc1,57.2*,-26.2,-1.4,-4.6
CCOC(CNC(=O)c1cccn2c(=O)c3c(C)c(C)sc3nc12)OCC,-1.0,-14.8,-2.2,10.2*
Cc1sc2ncnc(SCC(=O)NC(C)(C)C)c2c1C,-1.7,-24.4,-3.6,-1.4
O=C(COc1ccccc1Cl)c1ccc[nH]1,67.3*,-1.0,-3.1,-1.6
COc1ccc(N2CCN(c3cc(C)nc4ccc(OC)cc34)CC2)cc1,-11.9,16.2,-2.5,0.6
Cc1cccc(N(C(=O)Cn2nnc3ccccc32)C(C(=O)NCc2ccco2)c2ccncc2)c1 (configuration not stated),-2.4,-29.3,-2.2,-5.4
COc1cc(OC)cc(C(=O)N2CCN(C(=O)Cc3ccccc3)CC2)c1,-1.4,1.0,-3.4,-0.5
O=C(Cc1cccs1)Nc1nnc(CCc2ccccc2)s1,11.8,-15.3,0.8,0.5
C#CCOCCOCCOCCNc1nc(N2CCN(C(=O)[C@H]([C@@H](C)CC)n3cc([C@@H](N)Cc4ccc(O)cc4)nn3)CC2)nc(N2CCN(C(=O)[C@H]([C@@H](C)CC)n3cc([C@@H](N)CC(C)C)nn3)CC2)n1,-2.3,47.4*,-3.1,-0.9
COc1cc(/C=C/C(=O)OCC(=O)Nc2ccc([N+](=O)[O-])cc2)ccc1O,4.5,5.9,-0.9,-1.6
CCOc1ccccc1N1CC(O)=C(c2nc3ccccc3s2)C1=N,4.8,-15.8,-4.5,-2.9
Cc1ccc2c(CC(=O)Nc3ccc(N4CCN(C)CC4)cc3C)coc2c1,3.5,8.5,7.0*,-2.9
COc1ccc(F)cc1C(=O)C1CCCN(C(=O)Cc2c(C)noc2C)C1 (configuration not stated),1.7,-15.2,-0.7,8.3*
CC(=O)n1cc([C@@H]2C=C(C(=O)O)O[C@H](OCc3ccc(CO)cc3)C2)c2ccccc21,1.4,-36.7,-0.9,8.8*
CCCCCC(=O)Nc1ccc(C(=O)COC(=O)Cn2cnc3c2c(=O)n(C)c(=O)n3C)cc1,0.7,.,.,.
Cc1ccc2ccc[n+](Cc3ccccc3)c2c1,1.1,.,.,.
CC(C)c1nc2sc3c(NCc4ccco4)ncnc3c2c2c1COC(C)(C)C2,14.7,-13.0,-1.8,-0.4
O=C(COC(=O)c1ccc(NS(=O)(=O)c2cccs2)cc1)NCc1ccco1,71.7*,-14.9,-3.0,-2.9
CC(Oc1ccc2c(-c3ccccc3)cc(=O)oc2c1)C(=O)NCCN1CCOCC1 (configuration not stated),-6.4,-7.5,-2.6,0.0
CCC(C(=O)O)N1C(=O)/C(=C/C(C)=C/c2ccccc2)SC1=S (configuration not stated),14.5,-10.7,0.8,8.2*
CC[C@@H](C)[C@H](CNC)NC[C@@H](Cc1cccc2ccccc12)NCCc1cccc(C(F)(F)F)c1,-29.9,32.8,-0.3,-2.3
SMILES,core dimer inh,FID counter,IMP-1 inhibitor,VIM-2 inh
c1cc(Nc2cccc3nccnc23)c2nccnc2c1,-10.7,2.1,-2.0,8.6*
CC(C)c1ccc(CNC(=O)C(=O)NCCCn2ccnc2)cc1,-3.2,-0.6,30.0*,-1.1
COc1ccc(NC(=O)c2oc3ccccc3c2NC(=O)C2CCCO2)cc1OC (configuration not stated),-1.8,-33.0,0.2,-0.5
COc1ccc(C(=O)N/N=C\c2coc3ccccc3c2=O)cc1,7.9,-3.0,-1.7,-4.5
C=CCOc1ccc(/C=C2\N=C(C)OC2=O)cc1OC,-1.2,-5.2,-0.8,-0.4
CCOC(=O)c1sc2nc[nH]c(=O)c2c1C,-1.1,-1.4,5.2*,0.0
O=C(COC(=O)c1cccs1)NCc1ccco1,5.7,.,.,.
O=C(COc1ccc(S(=O)(=O)N2CCCC2)cc1Cl)N1CCN(c2ccccc2)CC1,17.3,-35.8,-2.5,-1.6
c1ccc(COc2ccc(OCCCCN3CCCCC3)cc2)cc1,2.7,44.4*,3.2,1.5
CN(C#N)c1nc(Cl)nc(Nc2cccc(Cl)c2)n1,-0.8,-12.0,-5.3,9.4*
COc1ccccc1NC(=S)N1CCN(C(=O)c2ccco2)CC1,1.8,-1.3,-2.7,3.7
O=c1[nH]c2ccccc2cc1-c1nnn(-c2ccc(Cl)c(Cl)c2)n1,7.8,.,.,.
O=C1CC(/C=C/c2ccco2)=Nc2ccccc2N1,57.5*,-18.6,-3.0,-1.5
CCCN1CCC(NCc2cn(C)nc2-c2ccc(Oc3ccccc3)cc2)CC1,3.4,38.9*,-0.8,2.2
N#Cc1sc2nc(-c3ccccc3)cc(-c3ccco3)c2c1N,49.5*,-4.0,-2.7,-4.4
CC(C)C(CCNCc1ccccn1)c1ccc(Cl)cc1 (configuration not stated),3.8,12.0,-5.2,-5.8
CCn1c(/C=C/c2c[nH]c3ccccc23)nc2ccccc2c1=O,-0.3,17.3,-4.2,-5.6
Cc1cc(=O)oc2c3c(cc(OCC(=O)NCCN4CCOCC4)c12)OC(C)(C)CC3,2.4,-8.7,-0.7,-0.5
Cc1cc(/C=C2/C(=O)N(C)C(=S)N2C)c(C)n1C1CC1,11.0,-2.0,-1.3,-3.4
NC(=O)c1ccccc1N/C=C/C(=O)c1ccc(F)cc1,.,-5.9,1.3,1.0
COC(=O)c1c(-c2cccs2)csc1NC(=O)c1cccnc1,6.3,-12.3,-2.8,11.1*
CCN(CC)CCCN(C(=O)c1ccccc1C)c1nc(-c2ccc(OC)cc2)cs1,-16.7,15.1,-2.2,-1.7
CCC[C@H](CN[C@@H](CNC)[C@H](C)CC)NCCc1cc(C(F)(F)F)cc(C(F)(F)F)c1,-26.2,38.7*,-1.1,0.9
Cc1ccccc1C(=O)N1CCN(C(c2ccccc2)c2ccccc2)CC1,8.9,-37.4,32.8*,-1.7
Cc1cnn(-c2nc(-c3cccs3)cc(C(F)(F)F)n2)c1,1.3,-16.4,-1.3,8.1*
SMILES,core dimer inh,FID counter,IMP-1 inhibitor,VIM-2 inh
Cc1ccccc1-n1c(SCC(=O)N2CCOCC2)nc(O)c(Cc2ccccc2)c1=O,-5.5,-27.0,5.2*,-1.2
CCOc1ccc(-n2cc(C(=O)Nc3cccc(Cl)c3)c3cc(OC)c(OC)cc3c2=O)cc1,47.8*,-5.5,-6.5,-3.7
Cc1cc(C)nc(NC(=S)NC(=O)c2ccccc2)n1,1.7,-4.4,-2.7,8.4*
C[C@]12CCC3C(CC=C4C[C@@H](O)CC[C@@]43C)C1CCC2[C@]1(C)CCC(=O)O1 (some centres not stated),-8.5,-5.4,-2.3,-2.4
CCOc1ccc(/C=C/C(=O)Nc2ccc(OC)cc2[N+](=O)[O-])cc1,9.9,3.0,0.2,-1.1
CC1(C)CC(=O)C2=C(C1)OC(N)=C(C#N)C2c1ccc(OC(=O)N2CCOCC2)cc1 (configuration not stated),3.1,-22.9,-3.9,-2.1
COc1ccc(NC(=O)C(=O)N/N=C/c2cc(C)n(-c3cccc(Cl)c3Cl)c2C)c(OC)c1,7.6,-2.4,1.0,-3.1
